{
  "source": "paper PMC3932958",
  "about": "(Journal of medicinal chemistry, 2013)",
  "key": {"[1]": {"tested_on": "rat chronic constriction injury model of neuropathic pain", "conditions": "cited from earlier work"}, "GCPII": {"tested_on": "GCPII", "conditions": "read-out: IC50 (GCPII); cited from earlier work"}, "[2]": {"conditions": "healthy subjects; cited from earlier work"}, "[3]": {"assay": "Chemical stability in simulated gastric fluid", "type": "physicochemical", "conditions": "simulated gastric fluid pH 1.2, 37 °C, up to 48 h", "procedure,_shortened": "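Test compound added to simulated gastric fluid (pH 1.2) and incubated at 37 °C. Samples taken at 30 min, 1, 4 and 48 h. Remaining thiolactone and hydrolysed parent quantified by HPLC: C18 column, water/acetonitrile gradient with 0.1% formic acid, UV detection at 220 nm.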"}, "[4]": {"assay": "Preliminary in vivo pharmacokinetics in rats", "conditions": "rat, oral 10 mg/kg, time points 0.25, 0.5, 1, 3 h"}, "[5]": {"assay": "Metabolic stability in rat liver microsomes", "type": "in vitro ADME", "conditions": "over 1.5 h (data not shown)", "procedure,_shortened": "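Test compound at 10 μM incubated with rat liver microsomes (0.5 mg/mL) in 100 mM potassium phosphate, pH 7.4, in triplicate. Aliquots at 0, 30, 60 and 90 min were quenched with 2 volumes of ice-cold acetonitrile containing losartan as internal standard. Appearance of the parent thiol and loss of compound were followed by LC/MS/MS (C18, negative-ion ESI, MRM of [M − H]−).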"}},
  "data": [
    {"smiles": "O=C(O)CCC(CCCS)C(=O)O", "note": "(stereo not drawn) [Compound 1, 2-(3-mercaptopropyl)pentanedioic acid]", "values": [
      {"measurement": "Efficacy in preclinical animal models by oral administration", "setting": "[1]; variety of preclinical animal models, oral", "value": "showed efficacy"},
      {"measurement": "IC50", "setting": "GCPII", "value": 90, "unit": "nM"}
    ]},
    {"smiles": "O=C(O)c1cccc(-c2cccc(CCS)c2C(=O)O)c1", "note": "[Compound 2, 3-(2-mercaptoethyl)-biphenyl-2,3’-dicarboxylic acid]", "values": [
      {"measurement": "Potency in a preclinical model of neuropathic pain following oral administration", "setting": "[1]; oral administration", "value": "significantly improved potency over 1"},
      {"measurement": "IC50", "setting": "GCPII", "value": 2, "unit": "nM"}
    ]},
    {"smiles": "CC(=O)S[C@@H](Cc1ccccc1)C(=O)N[C@H]1Cc2ccccc2[C@H]2CCC[C@@H](C(=O)O)N2C1=O", "note": "[Compound 3]", "values": [
      {"measurement": "Plasma exposure to parent 4 after oral administration of prodrug", "setting": "[2]", "value": "substantial plasma exposure to 4"}
    ]},
    {"smiles": "O=C(O)CCC1CCCSC1=O", "note": "(stereo not drawn) [Compound 5, 3-(2-Oxotetrahydro-2H-thiopyran-3-yl)propanoic acid]", "values": [
      {"measurement": "Release of parent compound / stability in simulated gastric fluid", "setting": "[3]", "value": "completely stable"},
      {"measurement": "Time of highest plasma level of compound 1", "setting": "[4]", "value": "highest at the earliest time point"}
    ]},
    {"smiles": "O=C(O)c1cccc(-c2cccc3c2C(=O)SCC3)c1", "note": "[Compound 6, 3-(1-Oxoisothiochroman-8-yl)benzoic acid]", "values": [
      {"measurement": "Release of parent compound / stability in simulated gastric fluid", "setting": "[3]", "value": "completely stable"},
      {"measurement": "Stability in rat liver microsomes", "setting": "[5]", "value": "completely stable"}
    ]}
  ]
}
